Screens: PubChem, several laboratories
A selection: hits, their analogues and other compounds. The true share with any hit is near 2.6%.
SIRT5 inh: sirtuin-5 (human) deacylase inhibition | Q9NXA8 | Purified SirT5, succinyl-peptide AMC, trypsin-coupled fluorescence | inhibition, % at 15 µM | 1.1% of 330,000 active; in the data active means inhibition above about 15%
Target sequence (Q9NXA8 whole entry, looked up): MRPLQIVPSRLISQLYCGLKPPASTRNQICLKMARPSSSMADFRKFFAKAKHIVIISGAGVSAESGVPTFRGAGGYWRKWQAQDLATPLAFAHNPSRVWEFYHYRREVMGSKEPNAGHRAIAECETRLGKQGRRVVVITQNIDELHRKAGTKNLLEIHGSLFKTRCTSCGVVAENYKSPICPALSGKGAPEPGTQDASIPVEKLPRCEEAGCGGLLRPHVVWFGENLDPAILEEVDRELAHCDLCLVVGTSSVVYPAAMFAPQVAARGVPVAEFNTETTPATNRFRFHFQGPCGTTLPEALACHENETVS
FGF22 binding: shifts melting point of recombinant human FGF22 | Q9HCT0 | recombinant FGF22 thermal shift, SYPRO orange fluorescence; percent of sucrose octasulfate shift, DMSO zero | activity (Tm shift, normalised), % at 9.99 µM | 1.5% of 340,000 active | AID 651658;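 active means mean Tm shift, scaled 0 neutral to 100 positive control, at about 1.3% or above, every replicate too, limit read from the data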
NSD2 HMT inh: blocks human histone methyltransferase NSD2. O96028. NSD2 peptide methylation, AlphaScreen, 120 min. inhibition, % at 12.5 µM. 0.54% of 310,000 active. AID 743445; in the data active means inhibition above about 50%
UCH37 DUB inh: inhibitors of human deubiquitinating enzyme UCH37; AID 588478; Q9Y5K5; inhibition, % (test concentration not listed); 0.33% of 330,000 active; purified proteasome/UCH37, Ub-AMC cleavage fluorescence;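 active means mean inhibition over replicate wells above about 20%, limit read from the data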;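 further: 0% = compound-free wells with enzyme and 100% = wells lacking proteasome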
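Schedule: 30 min plus 25 min, room temperature / Material: human UCH37 within purified proteasomes / Technique: AMC fluorescence intensity at 355/460 nm / Buffer or medium: pH 7.4 Tris-HCl (50 mM) with ovalbumin, ATP-MgCl2, DTT / Controls: wells without proteasome as full block, compound-free enzyme plus substrate as uninhibited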
Casp6 inh: caspase-6 (human) enzyme inhibition. P55212. purified caspase-6, Z-VEID-R110 cleavage fluorescence. inhibition, % at 12.5 µM. 0.53% of 350,000 active. AID 686996;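 active means mean inhibition across replicates at least about 35%, with every replicate also reaching that limit, limit read from the data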;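 further: 0% = median of neutral control wells and 100% = no fluorescence left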
* marks the source's active call; other numbers are inactive results; x = not tested or not shown; ! = a repeat was not active.

SMILES	SIRT5 inh	FGF22 binding	NSD2 HMT inh	UCH37 DUB inh	Casp6 inh
CN(C)CC(=O)Nc1ccc2c(c1)[C@H]1C[C@@H](CC(=O)N(C)C)O[C@H](CO)[C@H]1O2	x	-0.1	x	x	-1.9
O=C(/C=C/c1cccs1)Nc1ccncc1	35.1*	0.8	2.4	1.9	-1.1
O=C1C(Cl)=C(NCCCN2CCOCC2)C(=O)c2ccccc21	x	42.9	9.1	17.4	19.4
COc1ccc(NC(=O)N(C)C[C@H]2OCCCC[C@@H](C)Oc3ccc(NC(=O)C4CCCCC4)cc3C(=O)N([C@@H](C)CO)C[C@@H]2C)cc1	-0.8	-0.2	x	x	-0.3
CN(C)CCNc1nc(-c2ccccc2)nnc1C(F)(F)F	x	x	0.0	3.2	x
C[C@@H]1CN([C@@H](C)CO)S(=O)(=O)c2ccc(Br)cc2O[C@H]1CN(C)C(=O)c1ccncc1	4.0	43.0*!	x	x	4.3
Cn1ncc(Cl)c1C(=O)N/N=C/c1ccccn1	21.6*	-0.1	-4.0	x	-1.7
C[C@@H]1CN([C@H](C)CO)C(=O)c2cc(N(C)C)ccc2O[C@@H](C)CCCCO[C@@H]1CN(C)C(=O)Nc1ccccc1	-2.0	-0.9	x	x	-0.2
COc1cccc(C2CC(c3ccc(Br)cc3)=NN2C(=O)c2ccncc2)c1OC (stereo not drawn)	112.2*	0.0	1.1	-1.9	1.6
CC(C)C#Cc1ccc2c(c1)O[C@@H](CN(C)C(=O)CC1CC1)[C@@H](C)CN([C@@H](C)CO)S2(=O)=O	x	-0.5	x	x	x
Cc1noc(C)c1NC(=O)N(C)C[C@H]1OCCCC[C@@H](C)Oc2ccc(NS(=O)(=O)c3c(C)noc3C)cc2C(=O)N([C@H](C)CO)C[C@H]1C	-2.9	0.0	x	x	0.8
CC1=C(C(=O)N2CCOCC2)CC(CC(=O)NC2CC2)C(=O)N1CCC1=CCCCC1 (stereo not drawn)	17.3*	0.5	x	x	0.1
COc1ccccc1NC(=O)Nc1ccc(Cc2ccncc2)cc1	-1.0	43.5*	1.7	1.2	-2.9
O=Cc1c(Cl)nc2ccccn12	-0.4	0.1	-1.6	5.0	-7.2
O=C(Nc1cccc(Cl)c1)c1cccc(N2C(=O)C3CC=CCC3C2=O)c1 (stereo not drawn)	-2.1	-0.3	20.9	-0.6	35.5*
CN(C)/C=C1/Oc2c(ccc3ccccc23)C1=O	-3.1	0.1	0.1	-2.3	2.7
O=C(Cn1nnc2c(cnn2-c2ccc(F)cc2)c1=O)Nc1ccccc1C(F)(F)F	-5.7	43.1*	-3.9	-99.4	1.1
O=C(N/N=C\c1ccccn1)c1ccccc1O	3.7	43.7*	-9.6	x	-2.8
C[C@@H]1CN([C@@H](C)CO)C(=O)c2cc(-c3cccc(C#N)c3)cnc2O[C@H]1CN(C)Cc1ccc(F)cc1	-2.3	0.0	x	x	-1.9
COc1ccccc1C(=O)N1C[C@H]2[C@@H](c3ccccc31)[C@@H](CO)N2C(=O)C1CCCCC1	-1.5	0.0	x	x	3.4
CCCNC(=O)C[C@@H]1CC[C@@H]2[C@H](COc3ccc(NC(=O)CC)cc3C(=O)N2C)O1	4.6	-0.2	x	x	-0.2
C[C@H](CO)N1C[C@H](C)[C@H](CN(C)C(=O)c2ccccc2)OCCCC[C@H](C)Oc2ccc(NC(=O)Nc3ccc4c(c3)OCO4)cc2C1=O	1.8	0.4	x	x	1.0
Cc1ccc(CN2CCN(C(=O)CCN3C(=O)c4ccccc4C3=O)CC2)cc1	x	x	0.8	20.2*	x
C[C@@H]1CN([C@@H](C)CO)C(=O)Cc2cc(NC(=O)Cc3cn(C)c4ccccc34)ccc2O[C@@H]1CN(C)S(=O)(=O)c1cn(C)cn1	3.2	0.4	x	x	-0.9
O=C(/C=C/c1ccc([N+](=O)[O-])cc1)OCC(=O)c1ccc[nH]1	22.7*	-0.1	-1.3	6.1	-0.3
O=C(NCc1ccccc1)C(=O)NCC1OCCN1C(=O)c1ccc(Cl)cc1 (stereo not drawn)	-2.5	-0.1	-1.9	5.3	-1.1
O=c1[nH]c(CSc2nnnn2-c2ccccc2)nc2ccccc12	1.0	43.4*	-1.8	0.4	-2.0
COc1cccc(CNC(=O)C[C@@H]2CC[C@H]3[C@H](COc4ccc(NS(=O)(=O)c5ccccc5F)cc4C(=O)N3C)O2)c1	-0.7	x	x	x	x
